Data on 23 compounds can be found in ChEMBL document CHEMBL4011646, “Discovery of a Small-Molecule Inhibitor of Interleukin 15: Pharmacophore-Based Virtual Screening and Hit Optimization” (J Med Chem, 2017).

Sequence of IL15-IL15 receptor (Homo sapiens, UniProt P40933+Q13261) (P40933 whole entry, the tested form may be a part): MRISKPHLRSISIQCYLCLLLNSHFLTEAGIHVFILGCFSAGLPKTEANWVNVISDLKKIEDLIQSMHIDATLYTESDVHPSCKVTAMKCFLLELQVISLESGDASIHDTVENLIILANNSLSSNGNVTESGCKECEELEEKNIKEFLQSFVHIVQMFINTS
Sequence of IL15-IL15 receptor (Homo sapiens, UniProt P40933+Q13261) (Q13261 whole entry, the tested form may be a part): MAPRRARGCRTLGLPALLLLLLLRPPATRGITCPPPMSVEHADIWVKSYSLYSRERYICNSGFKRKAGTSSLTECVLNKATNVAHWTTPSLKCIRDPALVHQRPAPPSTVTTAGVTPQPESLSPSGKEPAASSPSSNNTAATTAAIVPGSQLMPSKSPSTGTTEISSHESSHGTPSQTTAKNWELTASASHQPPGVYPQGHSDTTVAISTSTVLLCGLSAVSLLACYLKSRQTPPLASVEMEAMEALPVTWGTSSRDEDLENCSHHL

The first experiment has as its target IL15-IL15 receptor (Homo sapiens, UniProt P40933+Q13261). Description: Inhibition of human IL-15Ralpha-sushi domain/human IL-15-induced mouse 32D-beta cell proliferation preincubated for 30 mins with protein followed by cell addition measured after 2.5 days by Alamar blue reduction assay.
Conditions: not given; call rule not given here
The gist of the method: (§1)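 32Dβ cells (IL-2Rβ/γ) were starved 4 h without cytokine, then 1 × 10^4 cells were cultured 2.5 days with 100 pM RLI or 1.5 nM IL-2. The cytokine was preincubated 30 min with fixed or increasing compound concentrations or vehicle (culture medium, DMSO 0.1% final). Alamar blue was added for 6 h at 37 °C, with fluorescence read at ex 560/em 590 nm. Tested in triplicate; IC50 is the mean of ≥2 independent assays.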
On to `CCOC(=O)c1cccc(NC(=O)CSc2nnc(Cc3nn(C)c(=O)c4ccccc34)n2C)c1`, for which the IC50 entry is “Not Active”.
Still for that read-out and setting: as for `COc1ccc(NC(=O)CSc2nnc(Cc3nn(C)c(=O)c4ccccc34)n2C)cc1`, the entry is “Not Active”; as for `Cn1c(Cc2nn(C)c(=O)c3ccccc23)nnc1SCC(=O)Nc1cccc(C(=O)O)c1`, “Not Active”.
The same measure, in the same setting: as for `Cn1c(Cc2nn(C)c(=O)c3ccccc23)nnc1SCC(=O)Nc1ccc(O)cc1`, the entry is “Not Active”; as for `Cn1c(Cc2nn(C)c(=O)c3ccccc23)nnc1SCC(=O)Nc1ccc(F)cc1F`, “Not Active”; as for `Cn1c(Cc2nn(C)c(=O)c3ccccc23)nnc1SCC(=O)NC12CC3CC(CC(C3)C1)C2`, “Not Active”.
Regarding `Cn1c(Cc2nn(C)c(=O)c3ccccc23)nnc1SCC(=O)Nc1ccccc1C(=O)O`, the concentration for half-maximal inhibition (IC50) entry is recorded as “Not Active”.
On the same count and under the same terms, to `Cn1c(Cc2nn(C)c(=O)c3ccccc23)nnc1SCC(=O)Nc1ccc(I)cc1` belongs “Not Active”.

Tested on in a further experiment: not listed separately
Description: Inhibition of recombinant human IL2R/IL2-induced mouse 32D-beta cell proliferation preincubated for 30 mins with protein followed by cell addition measured after 2.5 days by Alamar blue reduction assay.
Conditions: not given
The method in brief: as §1
For `CN(C(=O)CSc1nnc(Cc2nn(C)c(=O)c3ccccc23)n1C)c1ccc(Cl)cc1Cl`, the half-inhibitory concentration (IC50) result is given as “Not Active”.
The same measure, in the same setting: to `CCOC(=O)c1cccc(NC(=O)CSc2nnc(Cc3nn(C)c(=O)c4ccccc34)n2C)c1` belongs “Not Active”; to `COc1ccc(NC(=O)CSc2nnc(Cc3nn(C)c(=O)c4ccccc34)n2C)cc1`, “Not Active”; to `Cn1c(Cc2nn(C)c(=O)c3ccccc23)nnc1SCC(=O)Nc1cccc(C(=O)O)c1`, “Not Active”.
In the case of `Cn1c(Cc2nn(C)c(=O)c3ccccc23)nnc1SCC(=O)Nc1ccc(O)cc1`, the IC50 entry was “Not Active”.
Still for that read-out and setting: to `Cn1c(Cc2nn(C)c(=O)c3ccccc23)nnc1SCC(=O)NC12CC3CC(CC(C3)C1)C2` belongs “Not Active”.
For `Cn1c(Cc2nn(C)c(=O)c3ccccc23)nnc1SCC(=O)Nc1ccccc1C(=O)O`, the IC50 result is recorded as “Not Active”.
As to `Cn1c(Cc2nn(C)c(=O)c3ccccc23)nnc1SCC(=O)Nc1ccc(I)cc1`, the half-maximal inhibitory concentration (IC50) result was “Not Active”.

The experiment is the same for the next values; noted with them: Homo sapiens; read-out: IC50.
Consider `Cn1c(Cc2nn(C)c(=O)c3ccccc23)nnc1SCCCCCCCC(=O)Nc1ccc(O)cc1`, for which the half-maximal inhibitory concentration (IC50) was more than 30000 nM.
Same read-out and setting: to `Cn1c(Cc2nn(C)c(=O)c3ccccc23)nnc1SCCCC(=O)Nc1ccc(Cl)cc1Cl` belongs 11200 nM; to `Cn1c(Cc2nn(C)c(=O)c3ccccc23)nnc1S(=O)(=O)CCCCCCCC(=O)Nc1ccc(Br)cc1Br`, 1600 nM.
The same measure, in the same setting: as for `Cn1c(Cc2nn(C)c(=O)c3ccccc23)nnc1SCCCCCCCCCCC(=O)Nc1ccc(Cl)cc1Cl`, the figure is 4400 nM; as for `Cn1c(Cc2nn(C)c(=O)c3ccccc23)nnc1SCCCCCCCC(=O)NC12CC3CC(CC(C3)C1)C2`, 1800 nM; as for `COc1ccc(NC(=O)CCCCCCCSc2nnc(Cc3nn(C)c(=O)c4ccccc34)n2C)c(OC)c1`, 900 nM.
On the same count and under the same terms, to `Cn1c(Cc2nn(C)c(=O)c3ccccc23)nnc1SCCCCCCCC(=O)Nc1ccc(I)cc1` belongs 800 nM; to `Cn1c(Cc2nn(C)c(=O)c3ccccc23)nnc1SCCCCCCCCCCC(=O)NC12CC3CC(CC(C3)C1)C2`, 4900 nM; to `CC(C)Oc1ccc(NC(=O)CCCCCCCSc2nnc(Cc3nn(C)c(=O)c4ccccc34)n2C)cc1`, 600 nM.
For `CC(C)COc1ccc(NC(=O)CCCCCCCSc2nnc(Cc3nn(C)c(=O)c4ccccc34)n2C)cc1`, the 50% inhibitory concentration (IC50) came to 3000 nM.
Still for that read-out and setting: as for `Cn1c(Cc2nn(C)c(=O)c3ccccc23)nnc1SCc1cn(C23CC4CC(CC(C4)C2)C3)nn1`, the figure is 30000 nM; as for `CN(C(=O)CCCCCCCSc1nnc(Cc2nn(C)c(=O)c3ccccc23)n1C)c1ccc(Cl)cc1Cl`, 8400 nM.
The same measure, in the same setting: as for `Cn1c(Cc2nn(C)c(=O)c3ccccc23)nnc1SCCCCCCCC(=O)Nc1ccc(F)cc1F`, the figure is 1000 nM; as for `CC(C)Oc1ccc(NC(=O)CSc2nnc(Cc3nn(C)c(=O)c4ccccc34)n2C)cc1`, more than 30000 nM.

The target in a further experiment is IL15-IL15 receptor (Homo sapiens, UniProt P40933). Description: Inhibition of IL15R/IL15 interaction in human NK92 cells assessed as reduction of IL15-induced STAT5 phosphorylation preincubated for 30 mins with IL15 followed by cell addition measured after 1 hr by AlphaScreen assay. In kind it is cell-based.
Sequence of IL15-IL15 receptor (Homo sapiens, UniProt P40933) (P40933 whole entry): as the sequence (P40933 whole entry, the tested form may be a part) above
Sequence of IL15-IL15 receptor (Homo sapiens, UniProt P40933) (Q13261 whole entry, further chain): as the sequence (Q13261 whole entry, the tested form may be a part) above
Conditions: not given
The gist of the method: (§2)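 NK-92 cells were washed and serum-starved overnight, then 2 × 10^5 cells were stimulated at 37 °C for 1 h with IL-15 (50 pM fixed) or IL-2. The cytokine had been preincubated 30 min with increasing compound concentrations or vehicle (PBS, BSA 0.1%, DMSO 0.6% final). Cells were lysed and p-Stat5 read by AlphaScreen SureFire. Duplicates, ≥3 independent experiments. Result is % reduction of the cytokine p-Stat5 response.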
On to `Cn1c(Cc2nn(C)c(=O)c3ccccc23)nnc1SCCCCCCCCCCC(=O)Nc1ccc(Cl)cc1Cl`, for which the IC50 was found to be 142 nM.
Regarding `Cn1c(Cc2nn(C)c(=O)c3ccccc23)nnc1SCCCCCCCC(=O)NC12CC3CC(CC(C3)C1)C2`, the concentration for half-maximal inhibition (IC50) came out at 210 nM.
On to `COc1ccc(NC(=O)CCCCCCCSc2nnc(Cc3nn(C)c(=O)c4ccccc34)n2C)c(OC)c1`, for which the IC50 turned out to be 205 nM.
For `Cn1c(Cc2nn(C)c(=O)c3ccccc23)nnc1SCCCCCCCCCCC(=O)NC12CC3CC(CC(C3)C1)C2`, the half-inhibitory concentration (IC50) turned out to be 124 nM.
The same measure, in the same setting: as for `CC(C)Oc1ccc(NC(=O)CCCCCCCSc2nnc(Cc3nn(C)c(=O)c4ccccc34)n2C)cc1`, the figure is 93 nM.
The same measure, in the same setting: to `CC(C)COc1ccc(NC(=O)CCCCCCCSc2nnc(Cc3nn(C)c(=O)c4ccccc34)n2C)cc1` belongs 55 nM; to `Cn1c(Cc2nn(C)c(=O)c3ccccc23)nnc1SCCCCCCCC(=O)Nc1ccc(F)cc1F`, 110 nM.
On the same count and under the same terms, to `Cn1c(Cc2nn(C)c(=O)c3ccccc23)nnc1SCC(=O)NC12CC3CC(CC(C3)C1)C2` belongs more than 30000 nM.

Tested on in another experiment: not listed separately
Description: Inhibition of IL2R/IL2 interaction in human NK92 cells assessed as reduction IL2-induced STAT5 phosphorylation preincubated for 30 mins with IL2 followed by cell addition measured after 1 hr by AlphaScreen assay. Type of experiment: cell-based.
Conditions: not given
The gist of the method: as §2
For `Cn1c(Cc2nn(C)c(=O)c3ccccc23)nnc1SCCCCCCCCCCC(=O)Nc1ccc(Cl)cc1Cl`, the half-maximal inhibitory concentration (IC50) worked out at 159 nM.
Still for that read-out and setting: to `Cn1c(Cc2nn(C)c(=O)c3ccccc23)nnc1SCCCCCCCC(=O)NC12CC3CC(CC(C3)C1)C2` belongs 152 nM.
As for `COc1ccc(NC(=O)CCCCCCCSc2nnc(Cc3nn(C)c(=O)c4ccccc34)n2C)c(OC)c1`, the IC50 turned out to be 162 nM.
On the same count and under the same terms, to `Cn1c(Cc2nn(C)c(=O)c3ccccc23)nnc1SCCCCCCCCCCC(=O)NC12CC3CC(CC(C3)C1)C2` belongs 59 nM.
In the case of `CC(C)Oc1ccc(NC(=O)CCCCCCCSc2nnc(Cc3nn(C)c(=O)c4ccccc34)n2C)cc1`, the half-maximal inhibitory concentration (IC50) was found to be 89 nM.
Same read-out and setting: as for `CC(C)COc1ccc(NC(=O)CCCCCCCSc2nnc(Cc3nn(C)c(=O)c4ccccc34)n2C)cc1`, the figure is 58 nM; as for `Cn1c(Cc2nn(C)c(=O)c3ccccc23)nnc1SCCCCCCCC(=O)Nc1ccc(F)cc1F`, 76 nM.
Same read-out and setting: as for `Cn1c(Cc2nn(C)c(=O)c3ccccc23)nnc1SCC(=O)NC12CC3CC(CC(C3)C1)C2`, the figure is more than 30000 nM.

The target of a further experiment is Interleukin-15 (Homo sapiens, UniProt P40933). Description: Binding affinity to recombinant human IL-15 by SPR assay.
Sequence of Interleukin-15 (P40933 whole entry): as the sequence (P40933 whole entry, the tested form may be a part) above
Conditions: not given
The gist of the method:
(§3)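 SPR on a BIAcore 3000 at 25 °C. Recombinant IL-15, RLI or IL-2 was amine-coupled to CM5 chips, and compounds were flowed over at 100 μM or at increasing concentrations (3.125–100 μM) in PBS or 1% or 5% DMSO. Binding was read as the change in RU, and Kd was derived from direct interaction.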
For `Cn1c(Cc2nn(C)c(=O)c3ccccc23)nnc1SCCCCCCCC(=O)NC12CC3CC(CC(C3)C1)C2`, the dissociation constant (Kd) is 78000 nM.
Take `COc1ccc(NC(=O)CCCCCCCSc2nnc(Cc3nn(C)c(=O)c4ccccc34)n2C)c(OC)c1`: the dissociation constant (Kd) came to 19600 nM.
Same read-out and setting: as for `Cn1c(Cc2nn(C)c(=O)c3ccccc23)nnc1SCCCCCCCCCCC(=O)NC12CC3CC(CC(C3)C1)C2`, the figure is 16000 nM.
Same read-out and setting: to `CC(C)Oc1ccc(NC(=O)CCCCCCCSc2nnc(Cc3nn(C)c(=O)c4ccccc34)n2C)cc1` belongs 20900 nM.
Still for that read-out and setting: as for `CC(C)COc1ccc(NC(=O)CCCCCCCSc2nnc(Cc3nn(C)c(=O)c4ccccc34)n2C)cc1`, the figure is 25000 nM.

In another experiment the target is Interleukin-2 (Homo sapiens, UniProt P60568). Description: Binding affinity to recombinant human IL-2 by SPR assay.
Sequence of Interleukin-2 (P60568 whole entry): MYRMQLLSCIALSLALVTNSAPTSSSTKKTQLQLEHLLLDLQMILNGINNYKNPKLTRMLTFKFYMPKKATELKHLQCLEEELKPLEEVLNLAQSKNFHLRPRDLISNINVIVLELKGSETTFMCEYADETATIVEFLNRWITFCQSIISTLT
Conditions: not given
The method in brief:
as §3
Consider `COc1ccc(NC(=O)CCCCCCCSc2nnc(Cc3nn(C)c(=O)c4ccccc34)n2C)c(OC)c1`, for which the dissociation constant Kd worked out at 27600 nM.
